From PubChem BioAssay
This is a sample that favours compounds with a hit; in the whole collection about 3.1% have one here.
KCNQ1 pot = potentiators or activators of KCNQ1 channel, primary screen, cell-based, thallium flux, high-throughput; actives 0.35% (n = 310,000); B-score at 10 µM; Potassium voltage-gated channel subfamily KQT member 1 (Homo sapiens), P51787; CHO-K1 KCNQ1, thallium flux FluxOR fluorescence; stronger effect = higher value; AID 2648, 2010;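 active = fluorescence ratio B-score, a plate-corrected score, at least three library SD, with initial intensity B-score within 5 SD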
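Doses: Single concentration per compound, DMSO matched to controls | Test system: KCNQ1-transfected CHO-K1 cells | Timing: 90 min dye loading and 20 min compound exposure, both at room temperature | Measured by: Kinetic FluxOR thallium fluorescence, 10-s 1-Hz baseline, 110-s post-stimulus read | Medium: Assay buffer with matched DMSO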
KCNK3 block = human KCNK3 channel inhibitors, primary screen, CHO cells, FluxOR thallium flux, B-score; B-score at 10 µM; Potassium channel subfamily K member 3 (Homo sapiens), O14649; FluxOR fluorescence; stronger effect = lower value; actives 0.84% (n = 340,000);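 active = B-score under library mean minus 4 SD, starting fluorescence ratio at most library mean plus 5 SD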;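 also: more negative B-score means stronger inhibition of thallium flux through KCNK3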
KCNK9 block = KCNK9 potassium channel inhibitors, primary screen, HEK293 cells, thallium flux; FluxOR thallium flux fluorescence; stronger effect = lower value; actives 1.2% (n = 310,000); B-score at 10 µM;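 active = ratio B-score over 3 SD below the library mean, with starting fluorescence within 5 SD of its mean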;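 also: negative B-score means less thallium flux so channel inhibition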
Target sequence (Q9NPC2 whole entry, looked up): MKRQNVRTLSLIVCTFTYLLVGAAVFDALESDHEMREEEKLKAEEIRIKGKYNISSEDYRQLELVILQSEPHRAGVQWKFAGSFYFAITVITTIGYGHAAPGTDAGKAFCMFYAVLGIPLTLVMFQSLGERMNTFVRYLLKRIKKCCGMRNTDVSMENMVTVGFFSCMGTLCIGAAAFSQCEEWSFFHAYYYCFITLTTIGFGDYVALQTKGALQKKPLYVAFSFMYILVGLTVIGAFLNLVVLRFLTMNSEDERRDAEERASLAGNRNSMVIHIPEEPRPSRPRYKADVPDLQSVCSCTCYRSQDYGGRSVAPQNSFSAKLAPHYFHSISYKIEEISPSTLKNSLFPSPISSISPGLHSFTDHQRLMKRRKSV
hERG protect = hERG rescue from dofetilide block, primary screen, cell-based, CHO-hERG, FluxOR thallium flux, dofetilide IC70 | dofetilide IC70 present | activation (rescue from dofetilide block), less the hit threshold, % at 10 µM | actives 0.51% (n = 310,000) | AID 1511, 2009;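 active = activation above the mean of controls blocked by dofetilide plus 5 SD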;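 also: thallium influx through hERG after potassium depolarization seen as dye fluorescence rise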
KCNQ1 block = inhibitors of human KCNQ1 channel, primary screen, cell-based, thallium flux, high-throughput; Potassium voltage-gated channel subfamily KQT member 1 (Homo sapiens), P51787; CHO-K1 KCNQ1, FluxOR thallium flux fluorescence; stronger effect = higher value; actives 1.3% (n = 310,000); B-score at 10 µM;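 active = compounds whose thallium flux B-score, printed positive for inhibition, exceeds three library SD while starting fluorescence stays within three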;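 also: channel opened by potassium depolarization with thallium stimulus after 20 min compound exposure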
KCNK9 block conf = KCNK9 potassium channel inhibitors, confirmation, HEK293 cells, thallium flux, duplicate; inhibition, % at 10 µM; actives 43% (n = 4,900); FluxOR thallium flux fluorescence; shares compounds with KCNK9 block;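 active = thallium signal inhibited by more than 5 SD of the compound-free buffer control wells, on both duplicate plates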;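 also: 0% = assay buffer control wells without compound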
Kir21 sel = mouse Kir2.1 channel inhibition, confirmation, selectivity assay for KCNK9 modulator project, cell-based, HEK293, thallium flux | shares compounds with KCNK9 block | Kir2.1 cells, FluxOR thallium flux fluorescence | inhibition, % at 10 µM | actives 4% (n = 4,900) | AID 492993, 2010;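 active = thallium signal drop more than 5 SD beyond the mean of the no-compound control wells, seen in both duplicate plates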;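 also: signal is fluorescence rise after thallium addition divided by baseline fluorescence; plate controls were assay buffer only for no effect and full block by chlorpromazine control for full effect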
KCNK9 uninduced = thallium flux in non-induced HEK293 cells, confirmation, counter-screen for KCNK9 inhibitor project, cell-based, second counter screen, non-induced KCNK9-HEK293 | shares compounds with KCNK9 block | FluxOR thallium flux | inhibition, % at 10 µM | AID 492997, 2010 | actives 40% (n = 4,900);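 active = thallium signal drop beyond 5 SD of the untreated control mean, on both duplicate plates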;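 also: plate controls were buffer only IC0 wells for no effect and SID17386958 at its maximal inhibitory level for full effect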
Active calls of the source: *; i = inactive; / = no result shown.

SMILES	KCNQ1 pot	KCNK3 block	KCNK9 block	hERG protect	KCNQ1 block	KCNK9 block conf	Kir21 sel	KCNK9 uninduced
CN(CC(=O)NC(=O)NCc1ccccc1)Cc1cccc(Cl)c1Cl	i	i	i	0	i	i	i	22%*
O=C(NNC(=S)NC(=O)c1ccccc1)c1cccc([N+](=O)[O-])c1	i	i	i	-11	i	/	/	/
O=C(c1ccc(Cl)cc1)C1C2C(=O)N(c3ccccc3)C(=O)C2C2CCCN21 (stereo not given)	i	i	i	-16	i	/	/	/
CNC(=O)N(O)C1N(/N=C/c2ccc(N(C)C)cc2)C(=S)SC1(C)C (stereo not given)	i	i	i	-13	i	/	/	/
COc1cccc2c1C1COC3C4CC(C(=O)O)C(C(C2)N13)N4C (stereo not given)	/	i	/	/	/	/	/	/
Cc1ccc(S(=O)(=O)N2CCN(C(=O)CSc3ncc(C(F)(F)F)cc3Cl)CC2)cc1	i	i	i	-6	i	i	i	i
CCCc1c(C(=O)Nc2cc(C)on2)cnn1-c1ccccc1	i	i	i	-11	i	/	/	/
Cc1nnc(SCC(=O)Nc2sc3c(c2C(=O)c2ccccc2)CCCC3)s1	i	i	i	-8	i	i	i	i
CCC(=O)N(Cc1ccco1)c1nc(-c2ccccc2)cs1	i	i	i	-9	i	/	/	/
O=C(CN1CCCC1)Nc1ccccc1C(=O)c1ccccc1	i	i	i	-12	i	/	/	/
COc1cccc(-c2ocnc2C(=O)Nc2ccc(N3CCOCC3)cc2N2CCOCC2)c1	i	i	i	-7	i	/	/	/
COc1cccc(NC(=O)C(Sc2nnc(Nc3ccccc3C)s2)c2ccccc2)c1 (stereo not given)	i	i	-9.1*	-7	i	i	i	38%*
Cc1cccc(NCN2C(=O)c3ccncc3C2=O)n1	i	i	i	-6	i	i	i	i
COc1ccc(Cc2nc3ccc(C(=O)NCC(C)(C)OC)cc3o2)cc1	i	i	i	-6	i	/	/	/
N#C/C(N=Nc1ccccc1O)=N\Nc1ccccc1O	i	i	-8.7*	-37	6*	30%*	30%*	i
Cc1ccc(S(=O)(=O)N2C[C@@H]3[C@H]4CC[C@H](C4)[C@@H]3[C@@H](C)[C@H]2c2ccco2)cc1	/	i	/	/	/	/	/	/
CCn1c(/C=C/c2ccc(O)cc2)nc2ccccc2c1=O	i	i	i	-8	i	/	/	/
CCOC(=O)c1ccccc1NC(=O)c1cn(-c2ccc(OC)cc2)c(=O)c2ccccc12	i	i	-9.3*	-6	i	26%*	i	i
Cc1ccc(C(=O)N2CC3(C)CN(C(=O)c4ccc(C)cc4)CC(C)(C2)C3=O)cc1	i	i	i	-13	i	/	/	/
S=C(Nc1ccccn1)NC1CCCCC1	i	i	i	-7	i	/	/	/
CC(=O)c1cc(C)ccc1OC(=O)CN1C(=O)c2ccccc2C1=O	i	i	i	-3	i	/	/	/
